In the library only some 2% were active in any assay of this set; here they are far more common.
ARNT-TACC3 inh: ARNT/TACC3 interaction disruption; AlphaScreen His-ARNT PAS-B/GST-TACC3 binding, luminescence; TACC3 fragment carries E629A point mutation; actives 0.66% (n = 390,000); Q9Y6A5; inhibition, % at 9.99 µM; AID 623870;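 active = mean inhibition of replicates at least 50% and at least half of replicates each reaching 50%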
Xi reactivation: reactivates the inactive X chromosome in mouse fibroblasts; XiGFP mouse fibroblasts, % GFP-positive cells imaging, 3 d; cells co-treated with 5-aza-dC sensitizer; scaled so ellipticine positive control = 100%; activation, % at 7.58 µM; actives 0.055% (n = 360,000); AID 743238;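 active = mean normalized replicate activation at least 10% and every replicate at or above 10%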
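System: 68-5-11 XiGFP fibroblast line | Buffer or medium: DMEM containing 5-aza-dC | Compound: Single point | Times: Compounds 3 days, fix/stain 15 min at room temperature | Benchmarks: Positive control ellipticine, 6 µM final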
SR-BI DiI-HDL act: SR-BI HDL lipid transfer activation; CHO ldlA[mSR-BI] cells, DiI-HDL uptake fluorescence, 3 h; 100 = double the neutral-control signal; activation, % at 12.5 µM; actives 0.096% (n = 320,000);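 active = mean replicate activation of at least 60% and every replicate at or above 60%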
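System: CHO ldlA[mSR-BI] cells / Medium: HEPES-buffered (25 mM, pH 7.4) F12 plus 0.5% BSA / Probe or stimulus: labelled HDL, 10 µg/mL / Doses: single compound concentration, delivered by pin transfer / Schedule: 3 h, 37 °C / Measured by: DiI fluorescence, bottom read / Measure: cell-associated DiI fluorescence as measure of HDL uptake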
NSD2 HMT inh: NSD2 (human) methyltransferase inhibition; NSD2 peptide methylation, AlphaScreen, 120 min; inhibition, % at 12.5 µM; actives 0.54% (n = 310,000); in the data active = inhibition above about 50%
SR-BI HDL uptake: mouse SR-BI HDL lipid transfer inhibition; ldlA[mSR-BI] CHO cells, DiI-HDL uptake fluorescence, 3 h; inhibition, % at 12.5 µM; actives 0.96% (n = 320,000); AID 488896;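 active = mean replicate inhibition of at least 70% and a set share of replicates each scoring 70 or more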
HGIII-sPLA2 inh: Inhibits HGIII-sPLA2 liposome hydrolysis, primary screen | QFRET BODIPY PC-A2 liposome hydrolysis, fluorescence | Q9NZ20 | inhibition, % at 12.2 µM | actives 0.56% (n = 370,000);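 active = inhibition above mean plus 3 SD of compounds lying within the high and low control bounds, cut at about 19% in these data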
Target sequence (Q9NZ20 whole entry, looked up): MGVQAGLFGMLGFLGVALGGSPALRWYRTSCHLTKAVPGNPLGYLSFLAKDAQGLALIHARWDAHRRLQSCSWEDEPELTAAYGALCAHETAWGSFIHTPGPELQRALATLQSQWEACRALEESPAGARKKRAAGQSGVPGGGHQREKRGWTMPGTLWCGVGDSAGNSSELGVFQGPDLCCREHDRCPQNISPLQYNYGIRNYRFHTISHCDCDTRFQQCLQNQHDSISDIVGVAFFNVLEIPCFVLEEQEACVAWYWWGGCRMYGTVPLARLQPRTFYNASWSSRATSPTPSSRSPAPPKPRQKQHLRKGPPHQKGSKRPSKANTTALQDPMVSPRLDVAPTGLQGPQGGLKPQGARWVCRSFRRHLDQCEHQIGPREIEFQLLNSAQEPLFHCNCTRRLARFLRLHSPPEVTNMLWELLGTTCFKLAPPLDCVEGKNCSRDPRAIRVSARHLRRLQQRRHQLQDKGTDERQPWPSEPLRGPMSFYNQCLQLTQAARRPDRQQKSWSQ
A number is an active result.

COc1ccc(N2CCN(C(=O)Cn3nnc(-c4ccccc4N)n3)CC2)cc1 was read as ARNT-TACC3 inh inactive, Xi reactivation inactive, SR-BI DiI-HDL act inactive, NSD2 HMT inh inactive, SR-BI HDL uptake 83 and HGIII-sPLA2 inh inactive.
Screening Cc1[nH]n(-c2ccccc2)c(=O)c1N=Nc1ccccc1O returned ARNT-TACC3 inh inactive, Xi reactivation inactive, SR-BI DiI-HDL act inactive, SR-BI HDL uptake 119 and HGIII-sPLA2 inh inactive.
Screening CCOC(=O)c1sc(NC(=O)CNCc2cccnc2)c(C(=O)OCC)c1C returned ARNT-TACC3 inh inactive, Xi reactivation inactive, SR-BI DiI-HDL act inactive, NSD2 HMT inh inactive, SR-BI HDL uptake inactive and HGIII-sPLA2 inh inactive.
O=C(c1ccccc1F)N1CC[C@@H]2[C@@H](CO)Nc3ccc(-c4ccccc4)cc3[C@@H]21 was read as ARNT-TACC3 inh inactive and Xi reactivation inactive.
`CCCNC(=O)C(CC)NC(=O)c1ccc(C#N)cc1` (centres undefined) gave ARNT-TACC3 inh inactive, Xi reactivation inactive, SR-BI DiI-HDL act 62, SR-BI HDL uptake inactive and HGIII-sPLA2 inh inactive.
`COc1ccc(/C=N/Nc2nc3ccccc3o2)cc1O` gave ARNT-TACC3 inh 44, NSD2 HMT inh inactive, SR-BI HDL uptake inactive and HGIII-sPLA2 inh inactive.
O=C(Nc1ccc(-c2csc(Nc3ccccc3)n2)cc1)c1ccccc1 was read as ARNT-TACC3 inh inactive, Xi reactivation inactive, SR-BI DiI-HDL act inactive, SR-BI HDL uptake 86 and HGIII-sPLA2 inh inactive.
CCc1ccccc1OCC(=O)Nc1ccc(N2CCCC2)cc1C was read as ARNT-TACC3 inh inactive, Xi reactivation 37, SR-BI DiI-HDL act inactive, NSD2 HMT inh inactive, SR-BI HDL uptake inactive and HGIII-sPLA2 inh inactive.
`CC(C)(C)CC(C)(C)NC(=S)Nc1ccc2nc(-c3ccccn3)c(-c3ccccn3)nc2c1` gave ARNT-TACC3 inh inactive, SR-BI DiI-HDL act inactive, NSD2 HMT inh inactive, SR-BI HDL uptake inactive and HGIII-sPLA2 inh inactive.
For COc1cccc(/C=N/NC(=O)c2ccc(-c3ccccc3)cc2)c1O the results were ARNT-TACC3 inh inactive, SR-BI DiI-HDL act inactive, NSD2 HMT inh inactive, SR-BI HDL uptake 123 and HGIII-sPLA2 inh inactive.
For CCC(=O)N1CC[C@@H]2[C@@H](CO)N(C)c3ccc(-c4cccc(F)c4)cc3[C@@H]21 the results were ARNT-TACC3 inh inactive and Xi reactivation inactive.
`Oc1ccc(Br)cc1-c1cc(-c2ccccc2)n[nH]1` gave ARNT-TACC3 inh inactive, SR-BI DiI-HDL act inactive, NSD2 HMT inh inactive, SR-BI HDL uptake inactive and HGIII-sPLA2 inh inactive.
Screening CCOc1ccc(-c2c(C(=O)N/N=C/c3ccccc3)nnn2-c2nonc2N)cc1 returned ARNT-TACC3 inh inactive, Xi reactivation inactive, SR-BI DiI-HDL act inactive, NSD2 HMT inh inactive, SR-BI HDL uptake 74 and HGIII-sPLA2 inh inactive.
`CC1(C)CC(=O)C(N=Nc2cc3c(cc2[N+](=O)[O-])OCCO3)=C(O)C1` gave ARNT-TACC3 inh inactive, Xi reactivation inactive, SR-BI DiI-HDL act inactive, NSD2 HMT inh inactive, SR-BI HDL uptake inactive and HGIII-sPLA2 inh inactive.
Screening C[C@H]1CCCCO[C@@H](CN(C)Cc2ccncc2)[C@@H](C)CN([C@@H](C)CO)C(=O)c2cc(NC(=O)NC3CCCCC3)ccc2O1 returned ARNT-TACC3 inh inactive and Xi reactivation inactive.
Screening C[C@H]1CN([C@@H](C)CO)C(=O)Cc2cc(N(C)C)ccc2O[C@H]1CN(C)C(=O)Nc1ccc(C(F)(F)F)cc1 returned ARNT-TACC3 inh inactive and Xi reactivation inactive.
For COc1ccc(C2=Nn3c(nnc3-c3ccccn3)SC2)cc1 the results were ARNT-TACC3 inh 82.4, SR-BI DiI-HDL act inactive, NSD2 HMT inh inactive, SR-BI HDL uptake inactive and HGIII-sPLA2 inh inactive.
`C=C(NC(=O)C(=C)NC(=O)c1csc(C2=NC3c4csc(n4)C4NC(=O)c5csc(n5)C(C(C)(O)C(C)O)NC(=O)C5CSC(=N5)/C(=C/C)NC(=O)C(C(C)O)NC(=O)c5csc(n5)C3(CC2)NC(=O)C(C)NC(=O)C(=C)NC(=O)C(=C)NC(=O)C(C(C)C)NC2C=Cc3c(C(C)O)cc(nc3C2O)C(=O)OC4C)n1)C(N)=O` (centres undefined) gave ARNT-TACC3 inh inactive, Xi reactivation inactive, SR-BI DiI-HDL act 143.3, SR-BI HDL uptake inactive and HGIII-sPLA2 inh inactive.
Screening O=C(NN=Cc1ccc(F)cc1)c1cccc(S(=O)(=O)N2CCCC2)c1 returned ARNT-TACC3 inh inactive, Xi reactivation inactive, SR-BI DiI-HDL act inactive, NSD2 HMT inh inactive, SR-BI HDL uptake inactive and HGIII-sPLA2 inh inactive.
Screening NC(Cc1ccccc1)c1csc(Nc2ccc(C(F)(F)F)cn2)n1 (centres undefined) returned Xi reactivation inactive, NSD2 HMT inh inactive and HGIII-sPLA2 inh inactive.
Screening CC(C)NC(=O)N(C)C[C@H]1Oc2ccc(NC(=O)Cc3cn(C)c4ccccc34)cc2CC(=O)N([C@H](C)CO)C[C@H]1C returned ARNT-TACC3 inh inactive and Xi reactivation inactive.
Cc1cccc(NC(=O)c2ccc(N3CCCCC3)c([N+](=O)[O-])c2)n1 was read as ARNT-TACC3 inh inactive, SR-BI DiI-HDL act inactive, NSD2 HMT inh inactive, SR-BI HDL uptake 77 and HGIII-sPLA2 inh inactive.
O=C(CCSc1nc(-c2ccc3c(c2)OCO3)cc(C(F)(F)F)n1)NCc1ccco1 was read as ARNT-TACC3 inh inactive, Xi reactivation inactive, SR-BI DiI-HDL act inactive, SR-BI HDL uptake 82 and HGIII-sPLA2 inh inactive.
O=C(NCC1CCCO1)c1ccc2c(c1)N(Cc1ccc(F)cc1)CCS2 (centres undefined) was read as ARNT-TACC3 inh inactive, Xi reactivation inactive, SR-BI DiI-HDL act inactive, NSD2 HMT inh inactive, SR-BI HDL uptake inactive and HGIII-sPLA2 inh inactive.
`CC(=O)N(C1=C(O)c2ccccc2C(=O)C1=O)C1CCCCC1` gave ARNT-TACC3 inh inactive, SR-BI DiI-HDL act inactive, NSD2 HMT inh inactive, SR-BI HDL uptake inactive and HGIII-sPLA2 inh inactive.
Cc1csc(NC(=O)c2cc3c(C)nn(Cc4ccccc4Cl)c3s2)n1 was read as ARNT-TACC3 inh inactive, Xi reactivation inactive, SR-BI DiI-HDL act inactive, NSD2 HMT inh inactive, SR-BI HDL uptake inactive and HGIII-sPLA2 inh inactive.
`COc1ccccc1CNC(=O)COc1ccc(C)cc1` gave ARNT-TACC3 inh inactive, Xi reactivation inactive, SR-BI DiI-HDL act 718.1, NSD2 HMT inh inactive, SR-BI HDL uptake inactive and HGIII-sPLA2 inh inactive.
`CN(C(=O)c1cccc(NC(=O)Cc2ccc(NC(=O)C3CCCN(C(=O)C4CCCC4)C3)cc2)c1)C1CCCC1` (centres undefined) gave ARNT-TACC3 inh inactive, Xi reactivation inactive, SR-BI DiI-HDL act inactive, SR-BI HDL uptake inactive and HGIII-sPLA2 inh inactive.
CC(C)C(=O)Nc1ccc(C(=O)N/N=C/c2cc(Br)cc(Br)c2O)cc1 was read as Xi reactivation inactive, SR-BI DiI-HDL act inactive, NSD2 HMT inh inactive, SR-BI HDL uptake 146.5 and HGIII-sPLA2 inh inactive.
